# H9c2 TAG inh: triacylglycerol accumulation inhibition; H9c2 cells, Nile Red lipid (TAG) fluorescence; cells loaded with 200 µM oleic acid; inhibition, % at 12.5 µM; 230,000 tested, 0.66% active; AID 651582;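 active = pattern-corrected inhibition of lipid staining of at least 50% with the nuclear-stain viability signal not falling by more than 50%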;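 note: 0% = DMSO wells and 100% = triacsin C control wells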
# aDG glyco up: increases alpha dystroglycan glycosylation; Pro5-aDG cells, alpha-DG glycosylation AlphaScreen (IIH6); 0% Pro5, 100% B10-LARGE cell signal; activation, % at 10 µM; 360,000 tested, 0.22% active; AID 624168;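 active = activation of at least 8% versus controls, or a plate z-score of at least 8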;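 note: Pro5 are CHO cells carrying HIG-tagged alpha-DG that lacks glycosylation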
# NTR1 agonist: activates human neurotensin receptor 1; P30989; NTR1-U2OS beta-arrestin-GFP spot imaging, agonist mode; activation, % at 20 µM; 330,000 tested, 0.17% active;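 active = activation at or above 40% of the spot to cytoplasm intensity ratio, with at least 20 cells analyzed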;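 note: 0% = DMSO without peptide and 100% = 100 nM NTR1 peptide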
# MC4R ag barr: human MC4R agonism via beta-arrestin; U2OS MC4R beta-arrestin complementation, luminescence; percent of melanotan II response, DMSO zero; AID 540308; 360,000 tested, 0.98% active; activation, % at 8.9 µM;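 active = activation above a per-plate cutoff, the mean activation of sample wells on that plate plus 3 SD, cut at about 8% in these data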
# Target sequence (P32245 whole entry, looked up): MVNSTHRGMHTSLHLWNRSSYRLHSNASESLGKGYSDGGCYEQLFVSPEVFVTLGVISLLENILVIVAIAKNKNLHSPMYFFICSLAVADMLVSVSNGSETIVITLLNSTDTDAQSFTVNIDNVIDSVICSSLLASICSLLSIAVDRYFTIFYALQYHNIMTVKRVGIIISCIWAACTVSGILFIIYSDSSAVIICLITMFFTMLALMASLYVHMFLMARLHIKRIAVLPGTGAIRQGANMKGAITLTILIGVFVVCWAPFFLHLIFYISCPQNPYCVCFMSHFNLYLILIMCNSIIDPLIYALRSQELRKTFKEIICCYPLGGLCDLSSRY
# TbMetRS inhib: Trypanosoma brucei MetRS inhibition; 360,000 tested, 0.4% active; purified T. brucei MetRS, ATP depletion, Kinase-Glo luminescence; inhibition, % at 11.9 µM;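 active = inhibition above a per-plate cutoff of the control wells' mean inhibition plus 3 SD, cut at about 5.5% in these data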;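 note: 0% = DMSO wells median and 100% = median of wells with control inhibitor compound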
#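 technique = Kinase-Glo luminescence, ATP depletion format | system = purified MetRS (methionyl-tRNA synthetase) enzyme from Trypanosoma brucei | timing = 15 min preincubation, 2 h reaction, all 25 °C | evaluation = percent inhibition versus plate control medians | dosing = single dose, 11.9 µM final nominal, 0.9% final DMSO | also added = substrates ATP, L-methionine and bulk Escherichia coli tRNA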
# MC4R antag cAMP: blocks human MC4R cAMP signaling; 360,000 tested, 0.48% active; inhibition, % at 6.5 µM; P32245; MC4R-expressing cells, MTII-stimulated cAMP, LANCE TR-FRET;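 active = inhibition above its plate's cutoff, the mean of tested wells on that plate plus 3 SD, cut at about 29% in these data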;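 note: 0% = Melanotan II alone and 100% = Melanotan II plus saturating MCL0020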
#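 System: U2OS-MC4R stable cell line; Technique: Eu-cAMP/anti-cAMP TR-FRET, emission 671 nm; Repeats: single well per compound; Also added: Melanotan II; Dosing: one concentration, 6.5 µM nominal; Schedule: 30-min compound, 1-h challenge, 1-h detection, room temperature.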
# cAMP nonselect: counter-screen for MC4R antagonists: nonselective cAMP signaling inhibitors. AID 602193. parental U2OS, forskolin cAMP, LANCE TR-FRET. inhibition, % at 6.5 µM. shares compounds with MC4R antag cAMP. 1,600 tested, 26% active;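 active = mean inhibition over triplicates above the low-control well mean plus 3 SD, set per campaign, cut at about 13% in these data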;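 note: signal is single emission at 671 nm which falls as cellular cAMP rises; 0% = forskolin-stimulated wells and 100% = buffer without forskolin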
# MC4R cAMP antag: human MC4R cAMP antagonism confirmation; inhibition, % at 6.5 µM; 1,600 tested, 27% active; MC4R-expressing cells, MTII-stimulated cAMP, TR-FRET; shares compounds with MC4R antag cAMP; in the data active = inhibition above about 29%;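 note: 0% = agonist stimulated wells alone and 100% = agonist stimulated wells plus saturating reference antagonist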
# Starred values were filed as active, the others as inactive; . = no result shown. Hits are enriched below; roughly 2.4% of the tested compounds scored in any of these assays.
SMILES,H9c2 TAG inh,aDG glyco up,NTR1 agonist,MC4R ag barr,TbMetRS inhib,MC4R antag cAMP,cAMP nonselect,MC4R cAMP antag
Cc1cc(N2CCCC2=O)ccc1S(=O)(=O)Nc1c(C)nn(C)c1C,-19,0,1,0,0,34*,1,12
CC1(C(=O)NCCc2c[nH]c3ccccc23)CCN1CC1CCCCC1 (centres undefined),7,0,.,5,0,6,.,.
COc1ccc(C(=O)NCCNc2nc3cc(C)cc(C)c3cc2C#N)nc1,.,0,.,.,0,.,.,.
Cc1cn([C@@H](CCCCNC(=O)OC(C)(C)C)C(=O)NCCCCCCCCCCC(=O)N2CCN(C(=O)OC(C)(C)C)CC2)nn1,-39,4,14,1,0,4,.,.
Cc1ccc2c(c1)C1(SC(C)C(=O)N1c1ccc(Cl)cc1)C(=O)N2 (centres undefined),.,0,.,.,0,.,.,.
CC(C)(C)c1ccc2c(c1)OC(C(=O)N/N=C\c1ccc(-c3cccc(C(=O)O)c3)o1)CO2 (centres undefined),7,0,3,0,0,29*,-4,-11
CC(C)(C)c1ccc(C(=O)N2CCOC23CCCCC3)cc1,.,0,.,.,-1,.,.,.
CC(C)C[C@H](NC(=O)c1[nH]cnc1C(=O)Nc1ccc(CNC(=O)OC(C)(C)C)cc1)C(=O)OCc1ccccc1,-8,0,18,4,0,61*,18*,37*
CC(C)(C)NC(=O)C(C1CC1)n1c(=O)c(-c2ccco2)nc2ccccc21 (centres undefined),.,0,.,.,0,.,.,.
O=C(Nc1ccccc1)Nc1ccccc1NS(=O)(=O)c1cccs1,.,0,0,1,0,30*,1,8
O=C1NC[C@H](c2ccccc2)OC(=O)[C@@H](Cc2ccc(F)cc2)C/C=C\C[C@H]1CC(=O)N(CCO)Cc1ccccc1,10,-1,10,-1,0,45*,2,22
CCc1nc2ccc(C(=O)N3CCN(S(=O)(=O)CC)CC3)cn2c1N(CC)Cc1cccc(Br)c1,2,0,.,-1,0,8,.,.
CC(C)[C@H](NC(=O)OC(C)(C)C)c1nnc(S(=O)(=O)Cc2c(F)cccc2Cl)o1,.,0,33,-3,0,64*,27*,34*
O=C(Cc1cccc2ccccc12)N1CCN(c2ncccn2)CC1,-1,0,0,-1,0,30*,2,-2
CC1CCN(CC(=O)Nc2ccc(S(=O)(=O)N3CCC(C)CC3)cc2)CC1,.,0,3,2,1,16,.,.
N=c1c(C(=O)NC2CCCC2)cc2c(=O)n3ccccc3nc2n1C1CCCC1,.,1,2,-2,0,1,.,.
Cc1ccc(-n2nc3c(=S)[nH]nc(C)c3c2C)cc1,2,0,2,-2,-1,146*,90*,147*
O=C(/C=C/c1ccc(S(=O)(=O)NCc2ccco2)cc1)N1CCN(c2ccccc2)CC1,8,1,1,1,0,31*,1,-4
CC(NC(=O)CN(c1cccc(C(F)(F)F)c1)S(=O)(=O)c1ccc(Cl)c([N+](=O)[O-])c1)c1ccccc1 (centres undefined),.,0,14,6,0,31*,14*,42*
CCOC(=O)[C@]12CCCC=C1N(Cc1ccc(Cl)cc1Cl)C(=O)[C@H](CC(=O)NCCc1ccccc1OC)C2,.,0,.,.,0,.,.,.
COC(=O)[C@H](CC(C)C)NC(=O)N1CCC(C)CC1,4,0,-1,-1,0,33*,5,4
CC(C)OC(=O)/C=C1\C[C@@H](c2ccccc2C(F)(F)F)O[C@@H](c2ccccc2C(F)(F)F)O1,.,0,.,.,0,.,.,.
Cc1ccc(OC(=O)c2sc(Cl)nc2C)cc1C,.,0,16,0,0,36*,16*,37*
C[C@@H](NC(=O)[C@@H]1CCCN1C(=O)[C@@H]1CCCN1)c1ccccc1,.,0,.,.,-1,.,.,.
Cc1ccccc1CS(=O)(=O)c1nnc([C@H](CC(C)C)NC(=O)OC(C)(C)C)o1,.,0,20,-1,0,33*,11,20
SMILES,H9c2 TAG inh,aDG glyco up,NTR1 agonist,MC4R ag barr,TbMetRS inhib,MC4R antag cAMP,cAMP nonselect,MC4R cAMP antag
O=C(Nc1ccccc1O)c1ccc(Cl)cc1,-29,0,0,-2,0,-4,.,.
CCOC(=O)C(=Cc1ccc(OCc2ccc([N+](=O)[O-])cc2)c(OC)c1)C(=O)OCC,-17,-1,21,0,0,27,.,.
Oc1ccc(-c2n[nH]c(C(F)(F)F)c2-c2ccccc2)c(O)c1,.,3,5,3,-1,30*,4,-3
CCOc1cc(C(=O)NCC(C)(C)CNC(=O)c2cc(OCC)c(OCC)c(OCC)c2)cc(OCC)c1OCC,-3,0,1,1,0,30*,-5,1
COc1ccc(-c2cc(C(=O)N(C)CC(=O)Nc3cccc(F)c3)c3ccccc3n2)cc1OC,27,-1,.,-1,0,30*,1,1
CCCOc1ccc(/C(O)=C2\C(=O)C(=O)N(c3ccccn3)C2c2ccccc2F)cc1C (centres undefined),.,0,2,3,-1,42*,33*,20
Cc1ccc(O)c(N=Nc2ccc(S(=O)(=O)N3CCOCC3)cc2)c1,15,0,3,-2,-1,12,.,.
Cc1ccc2c(c1)CCCN2C(=O)c1ccncc1,.,0,1,1,-1,29*,-5,4
COc1cc(C2CC(=O)Oc3c2c(=O)n(C)c2ccccc32)cc(OC)c1OC (centres undefined),-5,0,-1,-2,0,38*,0,4

# From PubChem
